This note sets out measurements from ChEMBL document CHEMBL1122670, “Synthesis of previously inaccessible quinazolines and 1,4-benzodiazepines as potential anticonvulsants” (J Med Chem, 1984).

“And” between values parts separate entries of the source, which are not always exact repeats. Equal values may be shown once. The source made the active and inactive calls.

The test system of data set [1] is Mus musculus. Description: Effective dose (ED50) was determined in sc Met (pentylenetetrazole) seizure threshold test. In kind it is functional. In a few lines:
(§1)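 ADD Program screen in mice. Doses of 30, 100, 300 and 600 mg/kg were given, four animals per dose, with tests at 30 min and at 4 h. sc Met endpoint: no threshold seizure (single clonic spasm of 5 s) after an sc convulsant dose 99 of pentylenetetrazol. Rotorod assessed acute neurotoxicity. ED50/TD50 were estimated graphically; Litchfield-Wilcoxon 95% confidence limits were added for selected cases.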

Data set [2] relates to Mus musculus. Description: Evaluated for seizure threshold test at a dose 100 mg/kg & MMT is the maximal metrazole threshold to tonic flexion. The class given is functional. In a few lines:
(§2)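 At 0.5 h (some at 1 or 4 h), 0.5% pentylenetetrazol in 0.9% NaCl with 0.001% heparin was infused into the tail vein at 6.31 μL/s. Time to 3 s persistent clonus (MST) or tonic flexion (MMT) was converted to mg/kg, reported as % change vs controls, Student's t test.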

Data set [3] has as its system Mus musculus. Nature of the data set: Evaluated for seizure threshold test at a dose 100 mg/kg & MMT is the maximal metrazole threshold to tonic flexion; I - inactive. Also on record: dose 100 mg/kg. In kind it is functional, organism-based. In a few lines:
(§3)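 0.5% pentylenetetrazol (with 0.9% NaCl and 0.001% heparin) was infused into a lateral tail vein at 6.31 μL/s. Time to 3 s of persistent clonus (MST) or hindlimb tonic flexion (MMT) was converted to mg/kg infused. Tested at 0.5 h (some at 4 h or 1 h). Results are % change from controls, by Student's t test.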

The subject of data set [4] is Mus musculus. Description: Evaluated for seizure threshold test at a dose 100 mg/kg & MST is the metrazole seizure threshold to persistent clonus. In kind it is functional. In a few lines: as §2
A short description of data set [5]: Compound was determined in rotarod test and expressed as TD50. The class given is ADME, organism-based. The conditions noted are these: mouse, in vivo. In a few lines:
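ADD Program screen in mice. Doses of 30, 100, 300 and 600 mg/kg were given, four animals per dose, with tests at 30 min and at 4 h. sc Met endpoint: no threshold seizure (single clonic spasm of 5 s) after an sc convulsant dose 99 of pentylenetetrazol. Rotorod assessed acute neurotoxicity.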
(In general: The rotarod test checks motor coordination on a turning rod.)

For data set [6], the system named is Mus musculus. Nature of the data set: Effective dose (ED50) was determined in sc Met (pentylenetetrazole) seizure threshold test; I = Inactive. In kind it is functional, organism-based. In a few lines:
as §1

Data set [7] concerns Mus musculus. Nature of the data set: Evaluated for seizure threshold test at a dose 25 mg/kg &MMT is the maximal metrazole threshold to tonic flexion; I = Inactive. The class given is functional, organism-based. Also noted: dose 25 mg/kg. Put shortly: as §3
Data set [8] has as its system Mus musculus. Nature of the data set: Evaluated for seizure threshold test at a dose 25 mg/kg &MST is the metrazole seizure threshold to persistent clonus; I = Inactive. Also on record: dose 25 mg/kg. The class given is functional, organism-based. Put shortly:
as §3

For data set [9], the species on record is Mus musculus. Nature of the data set: Compound was determined in rotarod test and expressed as TD50; I = Inactive. The conditions noted are these: in vivo. In kind it is ADME, organism-based. In a few lines:
as §1

Data set [10] relates to Mus musculus. Nature of the data set: Evaluated for seizure threshold test at a dose 300 mg/kg & MST is the metrazole seizure threshold to persistent clonus. In kind it is functional. Put shortly:
as §2

The subject of data set [11] is Mus musculus. Nature of the data set: Evaluated for seizure threshold test at a dose 100 mg/kg & MMT is the maximal metrazole threshold to tonic flexion; I - Inactive. Also noted: dose 100 mg/kg. The class given is functional, organism-based. In a few lines:
as §3

The subject of data set [12] is Mus musculus. Description: Evaluated for seizure threshold test at a dose 300 mg/kg & MMT is the maximal metrazole threshold to tonic flexion; I - Inactive. The class given is functional. Put shortly:
as §3

The test system of data set [13] is Mus musculus. Nature of the data set: Evaluated for seizure threshold test at a dose 300 mg/kg &MMT is the maximal metrazole threshold to tonic flexion. In kind it is functional. In a few lines: as §3
The subject of data set [14] is Mus musculus. Description: Evaluated for seizure threshold test at a dose 300 mg/kg &MST is the metrazole seizure threshold to persistent clonus. In kind it is functional. In a few lines:
as §2

Data set [15] deals with Mus musculus. Nature of the data set: Evaluated for seizure threshold test at a dose 75 mg/kg &MMT is the maximal metrazole threshold to tonic flexion. The class given is functional. In a few lines:
as §3

The subject of data set [16] is Mus musculus. Nature of the data set: Evaluated for seizure threshold test at a dose 75 mg/kg &MST is the metrazole seizure threshold to persistent clonus; I = Inactive. Also noted: dose 75 mg/kg. The class given is functional, organism-based. In a few lines:
as §3

In data set [17] the test system is Mus musculus. Nature of the data set: Effective dose (ED50) was determined in sc Met (pentylenetetrazole) seizure threshold test; I = Inactive at all doses including 600 mg/kg. The class given is functional, organism-based. Also noted: dose 600 mg/kg. In a few lines: as §1
Data set [18] relates to Mus musculus. Description: Evaluated for seizure threshold test at a dose 0.2 mg/kg &MMT is the maximal metrazole threshold to tonic flexion. In kind it is functional. Put shortly:
as §2

The test system of data set [19] is Mus musculus. Nature of the data set: Evaluated for seizure threshold test at a dose 0.2 mg/kg &MST is the metrazole seizure threshold to persistent clonus. In kind it is functional. In a few lines:
as §2

The test system of data set [20] is Mus musculus. Nature of the data set: Evaluated for seizure threshold test at a dose 1.0 mg/kg &MST is the metrazole seizure threshold to persistent clonus. The class given is functional. Put shortly: as §2
Data set [21] deals with Mus musculus. Description: Evaluated for seizure threshold test at a dose 1.0 mg/kg &MMT is the maximal metrazole threshold to tonic flexion. In kind it is functional. Put shortly:
as §2

The subject of data set [22] is Mus musculus. Description: Evaluated for seizure threshold test at a dose 300 mg/kg &MST is the metrazole seizure threshold to persistent clonus; NA - Inactive. In kind it is functional, organism-based. Also on record: dose 300 mg/kg. Put shortly: as §3
For data set [23], the target named is GABA-A receptor; anion channel (Mus musculus) (UniProt Q8BHJ7+P26048+Q8QZW7+P50571+Q9R0Y8+P22723+A2AMW3+P62812+Q9JLF1+P26049+P22933+Q9D6F4+P63080+P27681+P16305). Description: Inhibition of binding to GABA-A central benzodiazepine receptor (inactive). In kind it is protein-complex assay.
In data set [24] the test system is Mus musculus. Description: Evaluated for seizure threshold test at a dose 100 mg/kg & MMT is the maximal metrazole threshold to tonic flexion; I = inactive. In kind it is functional, organism-based. Also noted: dose 100 mg/kg. In a few lines:
as §2

Data set [25] is described as follows: Compound was evaluated for median lethal dose. The class given is ADME, organism-based. The conditions noted are these: mouse, in vivo; read-out: LD.
The test system of data set [26] is Mus musculus. Description: Evaluated for seizure threshold test at a dose 300 mg/kg & MMT is the maximal metrazole threshold to tonic flexion; I - inactive. Also noted: dose 300 mg/kg. In kind it is functional, organism-based. In a few lines: as §2
The subject of data set [27] is Mus musculus. Nature of the data set: Evaluated for seizure threshold test at a dose 100 mg/kg & MST is the metrazole seizure threshold to persistent clonus; I = inactive. In kind it is functional, organism-based. Also on record: dose 100 mg/kg. Put shortly:
as §2

Data set [28] concerns GABA-A receptor; anion channel. Nature of the data set: Inhibition of binding to GABA-A central benzodiazepine receptor (Inactive). The class given is protein-complex assay, Mus musculus.
The test system of data set [29] is Mus musculus. Nature of the data set: Evaluated for seizure threshold test at a dose 300 mg/kg &MMT is the maximal metrazole threshold to tonic flexion; I = Inactive. The class given is functional, organism-based. Also on record: dose 300 mg/kg. In a few lines: as §2

A word on the ED50: it is the dose that gives a 50% effect, or the effect in half of the subjects. As a reminder, the TD50 is the 50% point of the dose-response relation for the toxic effect studied. A higher TD50 goes with harm only at a large dose. In turn, `Cc1cc(C(=O)c2ccccc2)c(NC(=O)CBr)c(C#N)c1C` displayed an ED50 in the data set on Mus musculus [1] of 480 mg/kg. Moreover, the Change is 49% in the data set with Mus musculus [2]; 70% and 37% in the data set with Mus musculus [4] (100 mg/kg). Besides, the Change entry in the data set on Mus musculus [3] is “inactive”. The same compound displayed a TD50 in [5] of 600 mg/kg.

For `Cc1cc(C(=O)c2ccccc2Cl)c(N)c(C#N)c1C`, in the data set on Mus musculus [6], the ED50 result is “inactive”. For the same compound, the Change result in the data set on Mus musculus [7] and in the data set on Mus musculus [8] was “Not significant” each time. In the data set filed under Mus musculus [9], the TD50 result is listed as “Not Active”.

Consider `CC(=O)c1cc(C)c(C)c(C#N)c1NC(=O)CBr`, for which the Change with Mus musculus [10] was -22%; in the data set with Mus musculus [11] it was “Not significant”; with Mus musculus [4], -14%; in the data set on Mus musculus [12], -17%. In the data set with Mus musculus [1], this compound displayed an ED50 of 500 mg/kg. For the same compound, the TD50 in data set [5] turned out to be 600 mg/kg.

For the compound `Cc1cc2c(C)nc(O)nc2c(C#N)c1C`, the ED50 result in the data set with Mus musculus [6] was “inactive”. Besides, the Change result in the data set on Mus musculus [7] and in the data set on Mus musculus [8] was “Not significant” in each case. In addition, the TD50 entry in the data set listed under Mus musculus [9] is “Not Active”.

For `CC(=O)c1cc(C)c(C)c(C#N)c1N`, the Change is listed as 13% in the data set with Mus musculus [13] and 15% with Mus musculus [14]. In the data set on Mus musculus [1], this compound displayed an ED50 of 300 mg/kg. Moreover, in [5], the TD50 was above 600 mg/kg.

Consider `Cc1cc2c(c(C#N)c1C)NC(=O)NC2C` (stereo not drawn), for which the figures for the Change with Mus musculus [15] and with Mus musculus [16] were -16% and “Not significant”, respectively. Moreover, the ED50 entry with Mus musculus [17] was “inactive”. In data set [5], this compound gave a TD50 of 300 mg/kg.

Turning to `CN1C(=O)CN=C(c2ccccc2)c2cc(Cl)ccc21` [DIAZEPAM], the 50% effect level in the data set with Mus musculus [1] (ED50) was put at a dose of 0.17 mg/kg. Further, the Change with Mus musculus [18] came out at 15%; in the data set with Mus musculus [19] it was 50%; in the data set on Mus musculus [20], 60%; in the data set with Mus musculus [21] it was 40%. Further, the TD50 in [5] was determined as 7.3 mg/kg.

As to `CC(=O)c1cc(-c2ccccc2)c(-c2ccccc2)c(C#N)c1N`, in the data set on Mus musculus [13], the Change came to 20%. In the data set with Mus musculus [22], the Change result was “inactive”. Further, the ED50 in the data set with Mus musculus [1] is 260 mg/kg. This compound also returned a TD50 in [5] above 600 mg/kg.

On to `Cc1cc2c(-c3ccccc3F)ncnc2c(C#N)c1C`, for which the ED50 result in the data set on Mus musculus [6] was “inactive”. In addition, the Change entry in the data set on Mus musculus [7] and in the data set with Mus musculus [8] was “Not significant” each time. In the data set listed under Mus musculus [9], the TD50 entry is “Not Active”.

With `Cc1cc2c(-c3ccccc3)ncnc2c(C#N)c1C`, the ED50 entry in the data set with Mus musculus [6] was “inactive”. The Change entry in the data set with Mus musculus [7] and in the data set on Mus musculus [8] was “Not significant” each time. The TD50 result in the data set listed under Mus musculus [9] is “Not Active”.

`Cc1cc2c(c(C#N)c1C)NC(=O)CN=C2c1ccccc1`: the Change result (in data set [23]; in the data set with Mus musculus [24]; in the data set on Mus musculus [26]; in the data set with Mus musculus [27]) was “inactive” throughout. The Change in the data set with Mus musculus [10] came out at 44%. In addition, in the data set on Mus musculus [1], the ED50 was 370 mg/kg. Further, the LD50 in data set [25] was above 2 mg/kg. In [5], the TD50 is above 1000 mg/kg.

As for `Cc1cc2c(c(C#N)c1C)NC(=O)CN=C2C1CC1`, the IC50 entry in [28] was “Not Active”. For the same compound, the Change result in the data set on Mus musculus [29] was “inactive”. Besides, in the data set on Mus musculus [14], the Change was 300%. In the data set with Mus musculus [17], the ED50 result is “inactive”. In data set [5], this compound returned a TD50 of 600 mg/kg.
